High-throughput results from PubChem.
Hits are enriched below; roughly 1% of the tested compounds scored in any of these assays.
NALP1 yeast inh: NALP1 inflammasome inhibitors in reconstituted yeast, colorimetric, S. cerevisiae, triplicate retest; S. cerevisiae NALP1/ASC/caspase-1 growth, X-gal OD620, 72 h; inhibition, % at 10 µM; 280,000 compounds, 0.61% hits; AID 2071, 2009; in the data active means inhibition mostly above about 24%, no sharp cut-off; inactive means mostly below about 32%
T cell modulator: modulators of CD8 T cell-vesicle binding, primary screen, mouse 2C CD8+ T cells, flow cytometry. 2C CD8+ T cell-vesicle binding; hits give low values. 330,000 compounds, 0.068% hits. response (vesicle binding), % at 7 µM;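 active means response, share of CD8 T cells binding vesicles, and their 90th percentile fluorescence all below set limits, cut at about 80% in these data, passing the limit was not always enough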;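 further: values below 100% mean blocked vesicle binding to the CD8+ T cells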
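Benchmarks: naked versus QL9-loaded vesicles / Assay system: purified 2C TCR transgenic mouse naive CD8+ T cells / Technique: high-throughput flow cytometry with anti-B7-1 and anti-CD8 staining / Timing: Cell–vesicle co-incubation 1.5 h at 37 °C, staining 20 min on ice / Read-out: percent CD8+ FL2 mean versus row control / Probe or stimulus: QL9-loaded Drosophila micro-vesicles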
A1 inh: caspase 3/7 activation in MEF A1-2A-BIM cells, primary screen, A1 inhibitor project, cell-based, luminescence, HTS | Caspase-Glo 3/7 luminescence, 3 h; percent of clofoctol response, vehicle zero | caspase activation, % (test concentration not listed) | 330,000 compounds, 0.066% hits;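 active means over half of replicate activation scores above 10%, or exactly half above 10 with the replicate mean above 10; inconclusive means replicate mean below 10 yet half the replicates above 10; inactive means over half of replicates below 10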
NLRP3 yeast inh: NALP3 inflammasome inhibitors in reconstituted yeast, primary screen, luminescence, uHTS. inhibition, % at 10 µM. AID 2825, 2010. Yeast reconstituted NLRP3/ASC/caspase-1, beta-gal luminescence, 24 h. 330,000 compounds, 0.39% hits;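 active means inhibition of 50% or more; inactive means inhibition below 50%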;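 further: plate controls were induced DMSO wells for no effect and uninduced yeast grown without galactose for full effect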
Active calls of the source: *; i = inactive; u = inconclusive; x = not tested or not shown.

SMILES	NALP1 yeast inh	T cell modulator	A1 inh	NLRP3 yeast inh
O=C(N/N=C/c1cccc(F)c1)c1ccc(Cl)cc1	9.9	149.1	0.4	29.2
O=C(NCc1ccco1)c1cccs1	28.9*	185.8	-0.9	7.9
CCOC(=O)/C(C#N)=C1\SS/C(=C(/C#N)C(=O)OCC)S1	79.5*	214.9	-0.2	16.7
O=C(Nc1ccc2c(c1)OCO2)c1ccc(Br)o1	7.9	475.7	-6.7	34.5
Oc1c(Br)cc(Br)cc1/C=N/Nc1ccc(Cl)nn1	40.7*	72.6	0.1	x
O=C(NC1CC1)c1cc2cc(Br)ccc2s1	29.9*	274.0	0.2	21.0
CCOc1ccc(S(=O)(=O)N2CCC(C(=O)OC(C)C(=O)NC3CCCCC3C)CC2)cc1 (stereo not given)	x	0.0*	0.9	-6.6
COC(=O)CSc1nnc(-c2ccc(S(=O)(=O)N3CCCC3)cc2)n1C	41.9*	358.5	1.0	2.1
CCOc1ccc(OCCC(=O)N(CCC2=CCCCC2)c2c(N)n(Cc3ccccc3)c(=O)[nH]c2=O)cc1	x	366.5	0.6	17.1
CC(Oc1ccc2ccc(=O)oc2c1)C(=O)NC1CC(C)(C)NC(C)(C)C1 (stereo not given)	25.0	429.2	1.5	7.7
Cc1c(CCOC(=O)C23CC4(C)CC(C)(CC(C)(C4)C2)C3)sc[n+]1CC(=O)c1ccccc1	17.3	202.5	0.7	7.3
COc1ccc(Nc2nc(-c3ccncc3)nc3ccccc23)cc1	37.1*	71.5	-0.5	11.0
COc1ccccc1CNC(=O)c1cc2ccccc2oc1=O	28.0*	277.9	1.2	6.7
O=c1cc(CN2CCN(Cc3ccc(F)cc3)C(CCO)C2)[nH]c2ccccc12 (stereo not given)	10.5	420.1	1.1	6.1
COc1ccc(-n2c(=O)[nH]cc(C(=O)N3CCCc4ccccc43)c2=O)cc1	27.1*	552.1	0.1	-5.1
Cc1ccc(S(=O)(=O)Cc2cc(F)c([N+](=O)[O-])cc2[N+](=O)[O-])cc1	47.3*	100.6	-1.1	14.6
COC(=O)c1ccccc1NC(=O)C/C(C)=N/NC(=O)CC#N	33.6*	196.2	-1.6	26.0
CCCCNc1nc(-c2ccccc2)nc(-n2ccnc2)n1	44.0*	897.3	-0.8	19.8
Cc1cccc(OCc2nnc(SCC(=O)NC3CCCC3)n2C)c1	6.2	345.2	0.3	7.7
CCCCn1c(N)c(N(CC(C)C)C(=O)CSc2ccccc2C)c(=O)[nH]c1=O	x	359.3	-0.4	7.6
COc1ccc(Cl)cc1NC(=O)CN(C)C(=O)c1cn2ccccc2n1	x	274.2	0.2	8.3
CCNc1nc(NC(C)C)nc(NC(C)(C)C)n1	30.0*	322.7	0.3	16.0
COC(=O)c1cc(C(=O)OCC(=O)NC(=O)c2ccccc2)cc([N+](=O)[O-])c1	x	232.9	-0.2	17.9
COc1ccc(CN(C)CC(=O)Nc2ccccc2C(=O)NC2CC2)cc1F	x	201.1	-1.0	11.9
COc1ccc(N2CCN(C3=CC(=O)N(c4cccc(Cl)c4)C3=O)CC2)cc1	23.5*	296.0	0.4	20.0
SMILES	NALP1 yeast inh	T cell modulator	A1 inh	NLRP3 yeast inh
O=C(N/N=C/c1ccoc1)c1cccc(OC(F)(F)C(F)F)c1	x	442.6	0.2	4.9
CCOC(=O)C(=O)Nc1nccs1	6.5	142.4	-0.8	5.9
COc1ccc(OC)c2c1C(=O)C(Cl)=C(Cl)C2=O	38.7*	254.9	-2.8	36.5
C#CCNC(=O)C1=C[C@@H](C(C)(C)C)C[C@@H](OCc2ccc(CO)cc2)O1	29.7*	368.4	-0.2	12.1
Cc1noc(NS(=O)(=O)c2ccc(NC(=O)CC(C)C)cc2)c1C	37.9*	210.8	-1.3	-3.8
COc1ccc(CCNCC(O)COc2ccc(OC)cc2C(C)(C)C)cc1 (stereo not given)	31.7	195.1	0.5	29.6
COc1ccc(CNC(=O)[C@@H](NC(=O)C2CCN(C(=O)[C@@H](N)CCSC)CC2)C(C)C)cc1	-7.9	334.2	-0.9	8.6
Cc1ccc(S(=O)(=O)N2CCC(C(=O)OC(C)C(=O)NC3CCCCC3C)CC2)cc1C (stereo not given)	x	532.0	1.0	32.1
O=C1C=CC(=O)N1N(c1ccccc1)c1ccccc1	105.3*	133.2	0.1	3.4
COc1ccc(OC)c(NS(=O)(=O)Cc2ccccc2)c1	42.0*	931.9	1.4	8.9
S=C(Sc1ccc(Cl)cc1)Sc1ccc(Cl)cc1	x	132.6	2.1	39.9
CCN(C(=O)CSc1ncccn1)c1cccc2ccccc12	x	318.8	0.1	16.6
Cc1cc(C)cc(N2C(=O)CC(Sc3ncn[nH]3)C2=O)c1 (stereo not given)	57.5*	134.5	0.4	28.6
CCC(C(=O)Nc1ccccn1)c1ccccc1 (stereo not given)	x	142.7	0.1	19.0
O=C(COc1coc(CN2CCCc3ccccc32)cc1=O)Nc1cccc([N+](=O)[O-])c1	x	221.6	1.6	14.8
COc1ccc(NC(=O)C(=O)NCC(c2ccco2)N2CCc3ccccc32)cc1 (stereo not given)	x	202.8	1.6	-4.6
COc1ccc(C2N(c3cc(Cl)ccc3OC)C(=O)C3CCCN32)cc1 (stereo not given)	41.1*	121.1	-0.4	4.5
CC(Sc1nnc2n1CCCCC2)C(=O)Nc1ccc(S(N)(=O)=O)cc1 (stereo not given)	x	x	x	14.7
CCc1ccc2oc(=O)cc(CN3CCCCC3)c2c1	13.5	198.1	u	-0.4
CN1CCC(N2CCN(c3cccc(C(F)(F)F)c3)CC2)CC1	8.2	193.8	0.7	11.1
CN1CCN(Cc2nc3ccccc3c(=O)n2Cc2nc(-c3cccc([N+](=O)[O-])c3)cs2)CC1	34.2*	x	x	8.0
Cc1ccc(S(=O)(=O)CCC(=O)OCCOc2cccc(Br)c2)cc1	x	355.9	-0.7	9.0
COCCNC(=O)CN(Cc1ccc(Cl)cc1)S(C)(=O)=O	33.3	488.3	-0.5	-10.7
Cc1onc(-c2c(Cl)cccc2Cl)c1C(=O)Nc1nc(C(C)(C)C)cs1	36.0*	250.6	1.0	9.4
CN(CC(=O)Nc1cccc(F)c1)C(=O)COc1cccc2c1OC(C)(C)C2	31.5*	384.4	-0.1	5.4
SMILES	NALP1 yeast inh	T cell modulator	A1 inh	NLRP3 yeast inh
CC1CCc2nc(NC(=O)C3CCCO3)sc2C1 (stereo not given)	32.9*	670.1	-4.2	10.6
Cc1ccc(S(=O)(=O)/C=C2\NC(=O)CS2)cc1	25.1	373.3	-0.2	10.6
COCCNC(=S)N1CCc2cc(OC)c(OC)cc2C1COc1ccc(F)cc1 (stereo not given)	-9.6	764.1	-0.7	1.7
Cc1cc2nc(-c3ccc(SCC(=O)N4CCc5ccccc54)nc3)[nH]c2cc1C	23.7*	642.3	-1.6	-13.9
CC1CN(S(=O)(=O)c2ccc(-c3nc4ccccc4s3)cc2)CC(C)O1 (stereo not given)	30.4*	0.0	0.9	1.7
Cc1cc(S(=O)(=O)N2CCOCC2)ccc1NC(=O)c1ccc(F)cc1	25.0	198.4	2.1	5.8
O=C1C=CCC(/C=C/c2ccccc2)O1 (stereo not given)	46.6*	349.7	-1.2	25.2
Cc1ccc(S(=O)(=O)N2CCC(C(=O)Nc3cc(C(F)(F)F)ccc3N3CCOCC3)CC2)cc1C	x	47.7*	0.3	23.1
